The record followed here is ChEMBL document CHEMBL3352166, “Structure-guided design and development of novel benzimidazole class of compounds targeting DNA gyraseB enzyme of Staphylococcus aureus” (Bioorg Med Chem, 2014).

Data set [1] deals with Staphylococcus aureus. Put plainly: Antimicrobial activity against methicillin-resistant Staphylococcus aureus MTCC 96 after 16 to 24 hrs by agar dilution method. The format is functional. The method, boiled down: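 Agar dilution per CLSI guidelines on Mueller-Hinton agar. Overnight colonies suspended to about 10^6 cfu/mL, and 1 mL added to 19 mL medium. Stocks in 0.9% saline, tested over about 10 doubling dilutions from 100 µM to 0.1 µM. Plates incubated at 35 °C in ambient air for 16-20 h. MIC taken as the lowest concentration preventing visible growth.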

Data set [2] deals with Staphylococcus aureus. Put plainly: Antimicrobial activity against Staphylococcus aureus infected in CD1 mouse assessed as animal protection at 5 mg/kg, iv treated 4 hrs after infection measured 24 hrs post infection. The data set is classed as functional. The procedure, abridged: (§1)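 Female CD-1 mice (20–25 g, ten per group) were infected intraperitoneally with 3 × 10^7 cfu/mouse, slightly above LD100. Test compound was given iv at 5, 10 or 25 mg/kg at infection and 4 h post infection. Vancomycin at 5 mg/kg served as comparator. Survival was scored 24 h post infection.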

In data set [3] the test system is Staphylococcus aureus. Kind of data set: Inhibition of biofilm formation in methicillin-resistant Staphylococcus aureus MTCC 96 after 24 hr incubation by tissue culture plate method. As to conditions: MTCC 96, 24 h.
The nature of data set [4]: Cytotoxicity against human HEK293 cells assessed as reduction in cell viability at 100 uM after 72 hrs by MTT assay. The data set is classed as cell-based. As to conditions: read-out: INH. The method, boiled down:
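HEK-293 cells were seeded at 5000 per well and left 24 h, then washed. They were exposed to 100 µM in RPMI + 5% FBS + 1% penicillin/streptomycin, with final DMSO ≤0.5%, for 72 h at 37 °C in 5% CO2. DMSO-treated cultures served as controls. Viability was read by MTT at 570 nm, in triplicate, as percentage inhibition.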
In general terms: Tetrazolium assays rely on reduction of a dye to a coloured formazan, in cell work by metabolically active cells.

The target of another data set is DNA gyrase subunit B (Staphylococcus aureus, UniProt P0A0K8). Kind of data set: Inhibition of Staphylococcus aureus DNA gyrase B ATPase activity.
The species entered for data set [5] is Danio rerio. Kind of data set: Cardiotoxicity in zebra fish assessed as AV ratio up to 30 uM. The format is organism-based. The settings on record: zebrafish, in vivo. The procedure, abridged: (§2)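 Zebrafish larvae at 3 dpf were dosed in 24-well plates, 5 embryos per well, in 0.1% DMSO vehicle at 1–30 µM for 4 h at 28 °C. Terfenadine 20 µM was the positive control. Atrial and ventricular beats were watched by light microscopy, timing 30 beats and averaging 5 embryos per well. Results are mean ± SEM, with significance versus control.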

Another data set deals with DNA gyrase (Staphylococcus aureus, UniProt P0A0K8+P20831). Kind of data set: Inhibition of Staphylococcus aureus DNA gyrase-mediated supercoiling of relaxed DNA using pBR 322 as substrate by agarose gel electrophoresis analysis. The format is protein-complex assay.
The test system of data set [6] is Staphylococcus aureus. Kind of data set: Antimicrobial activity against Staphylococcus aureus infected in CD1 mouse assessed as animal protection at 25 mg/kg, iv treated 4 hrs after infection measured 24 hrs post infection.
For data set [7], the system named is Staphylococcus aureus. Kind of data set: Antimicrobial activity against Staphylococcus aureus MTCC 3160 after 16 to 24 hrs by agar dilution method. The data set is classed as functional. The method, boiled down: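 MIC by agar dilution per CLSI on Mueller-Hinton agar. Overnight colonies were suspended to about 10^6 cfu/mL, and 1 mL was added to 19 mL medium. Compounds were made up in 0.9% saline and tested over about 10 doubling dilutions, 100 µM to 0.1 µM. Plates ran 16-20 h at 35 °C in ambient air. MIC was the lowest concentration preventing visible growth.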
On the technique in general: In agar dilution the substance is mixed into plates at graded concentrations.

The species entered for data set [8] is Danio rerio. Kind of data set: Cardiotoxicity in zebra fish assessed as change in heart rate up to 30 uM. The format is toxicity, organism-based. The settings on record: zebrafish, in vivo. The procedure, abridged: as §2
Data set [9] concerns Staphylococcus aureus. Kind of data set: Antimicrobial activity against Staphylococcus aureus infected in CD1 mouse assessed as animal protection at 10 mg/kg, iv treated 4 hrs after infection measured 24 hrs post infection. The format is functional. The method, boiled down: as §1

In brackets after ≈: the same amount, converted by molar mass.

Sequence of DNA gyrase subunit B (P0A0K8 whole entry): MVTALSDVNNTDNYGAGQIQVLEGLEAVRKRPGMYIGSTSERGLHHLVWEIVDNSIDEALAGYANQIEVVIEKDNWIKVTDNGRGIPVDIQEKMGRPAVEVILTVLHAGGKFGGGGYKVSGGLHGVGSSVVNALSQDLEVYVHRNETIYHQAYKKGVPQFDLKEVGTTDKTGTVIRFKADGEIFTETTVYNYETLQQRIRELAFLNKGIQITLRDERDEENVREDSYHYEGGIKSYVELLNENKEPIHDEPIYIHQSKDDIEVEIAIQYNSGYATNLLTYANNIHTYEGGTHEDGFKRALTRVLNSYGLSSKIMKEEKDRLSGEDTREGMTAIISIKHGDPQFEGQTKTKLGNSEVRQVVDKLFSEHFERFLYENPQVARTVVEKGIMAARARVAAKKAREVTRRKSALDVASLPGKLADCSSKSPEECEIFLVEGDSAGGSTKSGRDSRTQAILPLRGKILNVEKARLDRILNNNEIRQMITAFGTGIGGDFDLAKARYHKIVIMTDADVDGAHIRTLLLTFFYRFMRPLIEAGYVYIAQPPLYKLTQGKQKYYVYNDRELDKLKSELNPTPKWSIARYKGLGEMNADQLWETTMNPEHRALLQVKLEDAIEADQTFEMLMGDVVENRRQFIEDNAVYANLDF
Sequence of DNA gyrase (P0A0K8 whole entry): as above
Sequence of DNA gyrase (P20831 whole entry): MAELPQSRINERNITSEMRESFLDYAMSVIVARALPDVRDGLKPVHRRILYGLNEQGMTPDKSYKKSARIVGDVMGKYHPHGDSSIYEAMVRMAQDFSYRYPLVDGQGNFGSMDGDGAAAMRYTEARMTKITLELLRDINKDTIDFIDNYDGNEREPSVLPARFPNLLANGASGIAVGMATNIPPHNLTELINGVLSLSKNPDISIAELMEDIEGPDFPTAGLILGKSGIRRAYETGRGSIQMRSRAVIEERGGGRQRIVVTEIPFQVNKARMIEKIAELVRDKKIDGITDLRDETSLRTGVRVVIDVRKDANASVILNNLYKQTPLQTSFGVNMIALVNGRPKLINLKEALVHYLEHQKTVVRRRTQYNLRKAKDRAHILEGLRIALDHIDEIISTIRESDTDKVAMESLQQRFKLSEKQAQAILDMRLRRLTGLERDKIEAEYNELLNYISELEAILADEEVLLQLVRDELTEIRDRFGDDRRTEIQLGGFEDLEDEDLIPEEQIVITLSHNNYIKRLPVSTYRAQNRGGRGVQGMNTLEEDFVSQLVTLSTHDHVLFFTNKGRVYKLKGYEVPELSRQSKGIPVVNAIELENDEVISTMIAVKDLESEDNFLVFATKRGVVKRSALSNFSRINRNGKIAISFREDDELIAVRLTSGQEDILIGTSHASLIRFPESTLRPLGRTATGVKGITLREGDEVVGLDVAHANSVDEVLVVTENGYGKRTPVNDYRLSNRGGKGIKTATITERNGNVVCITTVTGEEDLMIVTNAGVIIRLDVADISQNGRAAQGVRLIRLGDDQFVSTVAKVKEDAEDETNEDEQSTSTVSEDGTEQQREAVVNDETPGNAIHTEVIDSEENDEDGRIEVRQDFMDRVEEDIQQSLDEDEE

The MIC is the least concentration at which growth counts as inhibited. A high value points to a less susceptible organism. What is called IC50 is the concentration needed to halve the response being measured. Higher therefore signals a need for much substance. As to `O=C(O)CCCC(=O)Nc1ccc(-c2nc3cc(F)ccc3[nH]2)cc1`, the figures for the MIC in the data set on Staphylococcus aureus [1] and with Staphylococcus aureus [7] were 9.15 µM (≈ 3.12 µg/mL) and 4.57 µM (≈ 1.56 µg/mL), respectively. In addition, the Activity in the data set on Staphylococcus aureus [2] is reported as 60%; in the data set filed under Danio rerio [5] it was “Non-toxic”; in the data set on Staphylococcus aureus [6], 100%; in the data set listed under Danio rerio [8], “Non-toxic”; in the data set with Staphylococcus aureus [9] it was 80%. Also, the values for the IC50 in the data set on Staphylococcus aureus [3], on DNA gyrase subunit B and against DNA gyrase were 9.63 µM, 1.32 µM and 1.13 µM, respectively. Further, the cytotoxicity at 72 h, 100 µM in data set [4] amounted to 7.59%.

With `COc1ccc2[nH]c(-c3ccc(NC(=O)CCCC(=O)O)cc3)nc2c1`, the MIC against Staphylococcus aureus [1] and with Staphylococcus aureus [7] was 35.4 µM (≈ 12.5 µg/mL) throughout. Moreover, the concentration for half-maximal inhibition (IC50) with Staphylococcus aureus [3] is 52.2 µM; at DNA gyrase subunit B, 8.93 µM; against DNA gyrase, 5.32 µM. Besides, the cytotoxicity at 72 h, 100 µM in data set [4] came to 22.4%.

Regarding `O=C(O)COCC(=O)Nc1ccc(-c2nc3cc(F)ccc3[nH]2)cc1`, the minimal inhibitory concentration (MIC) in the data set with Staphylococcus aureus [1] and with Staphylococcus aureus [7] was 9.1 µM (≈ 3.12 µg/mL) each time. Also, the IC50 was 19.6 µM in the data set on Staphylococcus aureus [3], 6.12 µM against DNA gyrase subunit B and 2.9 µM on DNA gyrase. The cytotoxicity at 72 h, 100 µM in [4] came out at 14.5%.

Regarding `O=C(O)CCCCC(=O)Nc1ccc(-c2nc3cc(Cl)ccc3[nH]2)cc1`, the MIC against Staphylococcus aureus [1] and in the data set with Staphylococcus aureus [7] was 33.6 µM (≈ 12.5 µg/mL) each time. Also, the IC50 with Staphylococcus aureus [3] was found to be 39.2 µM; against DNA gyrase subunit B, 13.1 µM; on DNA gyrase, 8.91 µM. In addition, the cytotoxicity at 72 h, 100 µM in data set [4] came to 39.7%.

On to `O=C(O)CCCCC(=O)Nc1ccc(-c2nc3cc([N+](=O)[O-])ccc3[nH]2)cc1`, for which the MIC against Staphylococcus aureus [1] and against Staphylococcus aureus [7] was 32.6 µM (≈ 12.5 µg/mL) in each case. In addition, the figures for the half-inhibitory concentration (IC50) in the data set with Staphylococcus aureus [3], against DNA gyrase subunit B and against DNA gyrase were 44.2 µM, 9.82 µM and 6.09 µM, respectively. Also, the cytotoxicity at 72 h, 100 µM in data set [4] was 31.7%.

Turning to `O=C(O)CC(=O)Nc1ccc(-c2nc3cc([N+](=O)[O-])ccc3[nH]2)cc1`, the minimum inhibitory concentration (MIC) in the data set on Staphylococcus aureus [1] worked out at 18.3 µM (≈ 6.24 µg/mL); against Staphylococcus aureus [7], 9.18 µM (≈ 3.12 µg/mL). Moreover, the IC50 in the data set with Staphylococcus aureus [3] turned out to be 18.4 µM; against DNA gyrase subunit B, 4.93 µM; against DNA gyrase it was 2.23 µM. The cytotoxicity at 72 h, 100 µM in data set [4] was 26.9%.

For the compound `O=C(O)CSCC(=O)Nc1ccc(-c2nc3cc(F)ccc3[nH]2)cc1`, the minimum inhibitory concentration (MIC) with Staphylococcus aureus [1] was 17.3 µM (≈ 6.22 µg/mL); with Staphylococcus aureus [7], 34.8 µM (≈ 12.5 µg/mL). In addition, the IC50 turned out to be 59.1 µM with Staphylococcus aureus [3], 6.93 µM on DNA gyrase subunit B and 4.8 µM against DNA gyrase. Moreover, in data set [4], the cytotoxicity at 72 h, 100 µM is 20.6%.

For the compound `COC(=O)CCCC(=O)Nc1ccc(-c2nc3cc(Cl)ccc3[nH]2)cc1`, the minimum inhibitory concentration (MIC) stood at 134 µM (≈ 50 µg/mL) against Staphylococcus aureus [1] and 67.2 µM (≈ 25 µg/mL) in the data set with Staphylococcus aureus [7]. Moreover, the IC50 with Staphylococcus aureus [3] is more than 100 µM; against DNA gyrase subunit B, 35.6 µM; on DNA gyrase it was 22.2 µM. Further, in [4], the cytotoxicity at 72 h, 100 µM amounted to 27.9%.

On to `COC(=O)CCCC(=O)Nc1ccc(-c2nc3cc([N+](=O)[O-])ccc3[nH]2)cc1`, for which the MIC with Staphylococcus aureus [1] and with Staphylococcus aureus [7] was 32.7 µM (≈ 12.5 µg/mL) in each case. Further, the IC50 with Staphylococcus aureus [3] stood at 59.3 µM; on DNA gyrase subunit B, 9.83 µM; on DNA gyrase it was 5.3 µM. Moreover, in data set [4], the cytotoxicity at 72 h, 100 µM was found to be 35.9%.

`O=C(O)CCCC(=O)Nc1ccc(-c2nc3cc([N+](=O)[O-])ccc3[nH]2)cc1`: the values for the minimum inhibitory concentration (MIC) against Staphylococcus aureus [1] and in the data set with Staphylococcus aureus [7] were 44.1 µM (≈ 16.3 µg/mL) and 33.9 µM (≈ 12.5 µg/mL), respectively. For the same compound, the IC50 in the data set with Staphylococcus aureus [3] was found to be 62.3 µM; against DNA gyrase subunit B, 6.83 µM; against DNA gyrase, 6.12 µM. In data set [4], the cytotoxicity at 72 h, 100 µM is 27.2%.

Turning to `O=C(O)CCCCC(=O)Nc1ccc(-c2nc3cccnc3[nH]2)cc1`, the minimal inhibitory concentration (MIC) with Staphylococcus aureus [1] was 9.23 µM (≈ 3.12 µg/mL); against Staphylococcus aureus [7] it was 4.61 µM (≈ 1.56 µg/mL). The IC50 came out at 15.7 µM with Staphylococcus aureus [3], 2.9 µM against DNA gyrase subunit B and 2.1 µM at DNA gyrase. Moreover, the cytotoxicity at 72 h, 100 µM in [4] was 22.7%.

`O=C(O)CSCC(=O)Nc1ccc(-c2nc3cccnc3[nH]2)cc1`: the MIC against Staphylococcus aureus [1] amounted to 9.12 µM (≈ 3.12 µg/mL); against Staphylococcus aureus [7], 4.55 µM (≈ 1.56 µg/mL). For the same compound, the IC50 in the data set with Staphylococcus aureus [3] turned out to be 11.3 µM; against DNA gyrase subunit B, 2.31 µM; against DNA gyrase, 1.7 µM. The cytotoxicity at 72 h, 100 µM in data set [4] was 31.9%.

Consider `O=C(O)COCC(=O)Nc1ccc(-c2nc3ccccc3[nH]2)cc1`, for which the minimal inhibitory concentration (MIC) against Staphylococcus aureus [1] was found to be 46.9 µM (≈ 15.3 µg/mL); in the data set with Staphylococcus aureus [7], 38.4 µM (≈ 12.5 µg/mL). For the same compound, the IC50 in the data set with Staphylococcus aureus [3] was 68.8 µM; on DNA gyrase subunit B it was 6.01 µM; against DNA gyrase, 4.81 µM. Further, the cytotoxicity at 72 h, 100 µM in data set [4] is 40%.

Turning to `O=C(O)CCCCC(=O)Nc1ccc(-c2nc3cc(F)ccc3[nH]2)cc1`, the results for the MIC in the data set with Staphylococcus aureus [1] and in the data set with Staphylococcus aureus [7] were 59.3 µM (≈ 21.1 µg/mL) and 35.2 µM (≈ 12.5 µg/mL), respectively. In addition, the IC50 was more than 100 µM in the data set on Staphylococcus aureus [3], 15.3 µM against DNA gyrase subunit B and 7.1 µM against DNA gyrase. The cytotoxicity at 72 h, 100 µM in [4] was 29%.

For `O=C(O)COCC(=O)Nc1ccc(-c2nc3cc(Cl)ccc3[nH]2)cc1`, the minimum inhibitory concentration (MIC) amounted to 69.5 µM (≈ 25 µg/mL) with Staphylococcus aureus [1] and 34.7 µM (≈ 12.5 µg/mL) in the data set on Staphylococcus aureus [7]. For the same compound, the 50% inhibitory concentration (IC50) stood at 71.2 µM in the data set with Staphylococcus aureus [3], 15.3 µM against DNA gyrase subunit B and 12.5 µM against DNA gyrase. In data set [4], the cytotoxicity at 72 h, 100 µM amounted to 29.7%.

On to `O=C(O)CSCC(=O)Nc1ccc(-c2nc3ccccc3[nH]2)cc1`, for which the MIC came out at 37.6 µM (≈ 12.8 µg/mL) in the data set with Staphylococcus aureus [1] and 73.3 µM (≈ 25 µg/mL) against Staphylococcus aureus [7]. Besides, the results for the half-inhibitory concentration (IC50) in the data set on Staphylococcus aureus [3], on DNA gyrase subunit B and on DNA gyrase were 82.1 µM, 22.8 µM and 12.5 µM, respectively. Further, the cytotoxicity at 72 h, 100 µM in [4] worked out at 13.1%.

For the compound `O=C(O)CCC(=O)Nc1ccc(-c2nc3ccccc3[nH]2)cc1`, the figures for the MIC with Staphylococcus aureus [1] and in the data set on Staphylococcus aureus [7] were 40.4 µM (≈ 12.5 µg/mL) and 20.2 µM (≈ 6.25 µg/mL), respectively. Further, the half-maximal inhibitory concentration (IC50) in the data set on Staphylococcus aureus [3] is 88.3 µM; against DNA gyrase subunit B it was 7.32 µM; at DNA gyrase it was 6.12 µM. Besides, the cytotoxicity at 72 h, 100 µM in data set [4] stood at 2.9%.

Turning to `COC(=O)CCCC(=O)Nc1ccc(-c2nc3cccnc3[nH]2)cc1`, the MIC in the data set on Staphylococcus aureus [1] and with Staphylococcus aureus [7] was 36.9 µM (≈ 12.5 µg/mL) each time. For the same compound, the IC50 amounted to 79.3 µM in the data set on Staphylococcus aureus [3], 5.23 µM at DNA gyrase subunit B and 6.8 µM against DNA gyrase. Also, in data set [4], the cytotoxicity at 72 h, 100 µM is 57.5%.
